Measured values reported in ChEMBL document CHEMBL2429791, “Preparation of asymmetric urea derivatives that target prostate-specific membrane antigen for SPECT imaging” (J Med Chem, 2013).

Key:
[1] = test system: PC-3; assay: Biodistribution in PC3 cells in C.B.-17/Icr +/+ Jcl mouse xenografted with human LNCAP and PC3 cells at 25.9 MBq, iv after 30 mins; format: ADME, organism-based; conditions: in vivo, 0.5 h
Summary of the method: (§1)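 ¹²⁵I-labelled tracer given iv by tail vein to mice (22–24 g) bearing LNCaP (left shoulder) and PC-3 (right shoulder) xenografts of about 5–10 mm, grown from 1–5 × 10⁶ cells in 1:1 Matrigel. n=4 per time point; decapitated at 2 min, 30 min, 1, 3, 6 h. Tissues weighed and counted; uptake as %ID/g, mean ± SD.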

[2] = test system: Nucleic Acid; assay: Ratio of drug level in human LNCAP cells to human PC3 cells xenografted in C.B.-17/Icr […] Jcl mouse at 25.9 MBq, iv after 6 hrs; format: ADME, organism-based; conditions: in vivo
[3] = test system: LNCaP; assay: Biodistribution in LNCAP cells in C.B.-17/Icr +/+ Jcl mouse xenografted with human LNCAP and PC3 cells at 25.9 MBq, iv after 30 mins in presence of 2-PMPA; format: ADME, organism-based; conditions: in vivo, 0.5 h
Summary of the method: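 Blocking study: ¹²⁵I-labelled tracer coinjected iv by tail vein with 2-PMPA (50 mg/kg) in LNCaP/PC-3 xenograft-bearing mice (22–24 g). Mice decapitated 30 min after injection; tissues weighed and counted; uptake as %ID/g.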

[4] = test system: Stomach; assay: Biodistribution in stomach of C.B.-17/Icr +/+ Jcl mouse xenografted with human LNCAP and PC3 cells at 25.9 MBq, iv after 6 hrs; format: ADME, organism-based; conditions: in vivo
Summary of the method: (§2)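 Radioiodinated (¹²⁵I) tracer given by tail-vein injection to mice bearing LNCaP (left shoulder) and PC-3 (right shoulder) xenografts, 22–24 g, grown to about 5–10 mm. Groups of n=4 were decapitated at 2 min, 30 min, 1 h, 3 h or 6 h. Tissues were weighed and counted, and uptake was expressed as %ID/g (mean ± SD).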

[5] = test system: Blood; assay: Biodistribution in blood of C.B.-17/Icr +/+ Jcl mouse xenografted with human LNCAP and PC3 cells at 25.9 MBq, iv after 30 mins; format: ADME, organism-based; conditions: in vivo, 0.5 h; summary of the method: as §1
[6] = test system: Liver; assay: Biodistribution in liver of C.B.-17/Icr […] Jcl mouse xenografted with human LNCAP and PC3 cells at 25.9 MBq, iv after 3 hrs; format: ADME, organism-based; conditions: in vivo; summary of the method: as §1
[7] = Ratio of drug level in human LNCAP cells xenografted in C.B.-17/Icr +/+ Jcl mouse to blood of C.B.-17/Icr +/+ Jcl mouse xenografted with human LNCAP and PC3 cells at 25.9 MBq, iv after 6 hrs; format: ADME, organism-based; conditions: LNCAP tumour xenograft relative to blood
Summary of the method: (§3)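 Tumor-to-blood and tumor-to-muscle ratios were calculated from %ID/g values in ¹²⁵I-tracer biodistribution in LNCaP/PC-3 xenografted mice. Tail-vein dosing, n=4 per time point, sacrifice at 2 min, 30 min, 1, 3 or 6 h.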

[8] = test system: Nucleic Acid; assay: Ratio of drug level in human LNCAP cells to human PC3 cells xenografted in C.B.-17/Icr […] Jcl mouse at 25.9 MBq, iv after 3 hrs; format: ADME, organism-based; conditions: in vivo
[9] = test system: Nucleic Acid; assay: Ratio of drug level in human PC3 cells xenografted in C.B.-17/Icr +/+ Jcl mouse to muscle of C.B.-17/Icr +/+ Jcl mouse xenografted with human LNCAP and PC3 cells at 25.9 MBq, iv after 1 hr; format: ADME, organism-based; conditions: in vivo
Summary of the method: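 Mice (22–24 g) carried PC-3 (right shoulder) and LNCaP (left shoulder) tumors, raised by injecting 1–5 × 10⁶ cells in 1:1 PBS/Matrigel and used at about 5–10 mm diameter. [¹²⁵I]-tracer was given via the tail vein, n=4 per time point, and mice were decapitated at 2 min, 30 min, 1, 3 or 6 h. Tissues were weighed and γ-counted as %ID/g. Tumor/blood and tumor/muscle ratios were taken from %ID/g, mean ± SD.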

[10] = test system: Kidney; assay: Drug excretion in C.B.-17/Icr […] Jcl mouse kidney xenografted with human LNCAP and PC3 cells at 25.9 MBq, iv; format: ADME, organism-based; conditions: in vivo
[11] = test system: Intestine; assay: Biodistribution in intestine of C.B.-17/Icr +/+ Jcl mouse xenografted with human LNCAP and PC3 cells at 25.9 MBq, iv after 30 mins; format: ADME, organism-based; conditions: in vivo, 0.5 h; summary of the method: as §1
[12] = molecular target: Glutamate carboxypeptidase 2 (Homo sapiens, UniProt Q04609); assay: Binding affinity to PSMA in human LNCaP cells after 1 hr by gamma counting; format: cell-based
Summary of the method: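 LNCaP cells plated at 4 × 10⁵ cells/well and grown 48 h (37 °C/5% CO₂), then washed with RPMI 1640 containing 0.5% BSA. Saturation binding used ¹²⁵I-labelled ligand (specific activity 81.4 kBq/nmol), 1 h at 37 °C; nonspecific binding measured with 100 µM non-radioactive iodinated compound. Cells washed, lysed in 0.2 N NaOH, gamma-counted; Kd from Scatchard plots.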

[13] = test system: Blood; assay: Biodistribution in blood of C.B.-17/Icr +/+ Jcl mouse xenografted with human LNCAP and PC3 cells at 25.9 MBq, iv after 3 hrs; format: ADME, organism-based; conditions: in vivo; summary of the method: as §1
[14] = Ratio of drug level in human LNCAP cells xenografted in C.B.-17/Icr +/+ Jcl mouse to blood of C.B.-17/Icr +/+ Jcl mouse xenografted with human LNCAP and PC3 cells at 25.9 MBq, iv after 2 mins; format: ADME, organism-based; conditions: LNCAP tumour xenograft relative to blood; summary of the method: as §3
[15] = test system: Kidney; assay: Biodistribution in kidney of C.B.-17/Icr […] Jcl mouse xenografted with human LNCAP and PC3 cells at 25.9 MBq, iv after 3 hrs; format: ADME, organism-based; conditions: in vivo; summary of the method: as §1
[16] = test system: Kidney; assay: Biodistribution in kidney of C.B.-17/Icr […] Jcl mouse xenografted with human LNCAP and PC3 cells at 25.9 MBq, iv after 6 hrs; format: ADME, organism-based; conditions: in vivo; summary of the method: as §1
[17] = test system: Nucleic Acid; assay: Ratio of drug level in human LNCAP cells to human PC3 cells xenografted in C.B.-17/Icr […] Jcl mouse at 25.9 MBq, iv after 1 hr; format: ADME, organism-based; conditions: in vivo
[18] = test system: Blood; assay: Biodistribution in blood of C.B.-17/Icr scid/scid Jcl mouse xenografted with human LNCAP and PC3 cells at 25.9 MBq, iv after 30 mins; format: ADME, organism-based; conditions: in vivo, 0.5 h
[19] = test system: Spleen; assay: Biodistribution in spleen of C.B.-17/Icr scid/scid Jcl mouse xenografted with human LNCAP and PC3 cells at 25.9 MBq, iv after 30 mins; format: ADME, organism-based; conditions: in vivo, 0.5 h
[20] = test system: Kidney; assay: Biodistribution in kidney of C.B.-17/Icr +/+ Jcl mouse xenografted with human LNCAP and PC3 cells at 25.9 MBq, iv after 30 mins; format: ADME, organism-based; conditions: in vivo, 0.5 h; summary of the method: as §1
[21] = test system: Heart; assay: Biodistribution in heart of C.B.-17/Icr +/+ Jcl mouse xenografted with human LNCAP and PC3 cells at 25.9 MBq, iv after 2 mins; format: ADME, organism-based; conditions: in vivo; summary of the method: as §1
[22] = test system: Kidney; assay: Biodistribution in kidney of C.B.-17/Icr […] Jcl mouse xenografted with human LNCAP and PC3 cells at 25.9 MBq, iv after 1 hr; format: ADME, organism-based; conditions: in vivo; summary of the method: as §1
[23] = test system: Muscle tissue; assay: Biodistribution in muscle of C.B.-17/Icr +/+ Jcl mouse xenografted with human LNCAP and PC3 cells at 25.9 MBq, iv after 6 hrs; format: ADME, organism-based; conditions: in vivo; summary of the method: as §2
[24] = test system: Thyroid gland; assay: Biodistribution in thyroid of C.B.-17/Icr +/+ Jcl mouse xenografted with human LNCAP and PC3 cells at 25.9 MBq, iv after 1 hr; format: ADME, organism-based; conditions: in vivo; summary of the method: as §2

Sequence of Glutamate carboxypeptidase 2 (Q04609 whole entry): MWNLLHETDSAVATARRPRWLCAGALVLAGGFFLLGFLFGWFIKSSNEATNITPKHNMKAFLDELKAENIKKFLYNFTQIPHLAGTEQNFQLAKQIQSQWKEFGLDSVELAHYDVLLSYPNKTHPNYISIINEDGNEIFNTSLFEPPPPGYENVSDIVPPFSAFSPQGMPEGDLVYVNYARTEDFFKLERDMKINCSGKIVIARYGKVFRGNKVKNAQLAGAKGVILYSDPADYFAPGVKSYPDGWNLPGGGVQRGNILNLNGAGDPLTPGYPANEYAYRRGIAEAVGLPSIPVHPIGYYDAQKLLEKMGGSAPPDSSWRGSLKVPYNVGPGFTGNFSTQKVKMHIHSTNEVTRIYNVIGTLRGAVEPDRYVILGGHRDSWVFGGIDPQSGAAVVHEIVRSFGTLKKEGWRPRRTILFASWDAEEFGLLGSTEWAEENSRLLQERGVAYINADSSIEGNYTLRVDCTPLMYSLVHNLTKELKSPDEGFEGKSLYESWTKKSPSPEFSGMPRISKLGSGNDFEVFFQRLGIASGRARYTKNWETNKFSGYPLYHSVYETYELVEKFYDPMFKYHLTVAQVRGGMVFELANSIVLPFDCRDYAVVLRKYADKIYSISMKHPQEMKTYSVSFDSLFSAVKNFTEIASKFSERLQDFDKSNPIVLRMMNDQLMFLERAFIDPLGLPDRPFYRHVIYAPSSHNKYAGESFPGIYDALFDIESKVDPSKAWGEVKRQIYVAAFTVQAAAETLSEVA

O=C(O)CC[C@H](NC(=O)N[C@@H](CSC1CC(=O)N(CCCC[C@H](NC(=O)CNC(=O)c2cccc([125I])c2)C(=O)O)C1=O)C(=O)O)C(=O)O (some centres undefined)
Drug uptake [1]: 0.9 % ID/g | Ratio [2]: 36.8 | Drug uptake [3]: Not Active | Drug uptake [4]: 0.7 %ID | Drug uptake [5]: 1.3 % ID/g | Drug uptake [6]: 9 % ID/g | Kp at 6 h [7]: 13.3 | Ratio [8]: 33.9 | Ratio [9]: 1.6 | Drug excretion [10]: Active | Drug uptake [11]: 11.2 % ID/g | Kd [12]: 7.8 nM | Drug uptake [13]: 0.7 % ID/g | Kp at 2 min [14]: 0.6 | Drug uptake [15]: 110 % ID/g | Drug uptake [16]: 97.1 % ID/g | Ratio [17]: 9.6 | Drug uptake [18]: 1.5 % ID/g | Drug uptake [19]: Active | Drug uptake [20]: 88.8 % ID/g | Drug uptake [21]: 5.4 % ID/g | Drug uptake [22]: 92.8 % ID/g | Drug uptake [23]: 0.1 % ID/g | Drug uptake [24]: 0.01 %ID
